Bioassay records from PubChem BioAssay.
Rows were chosen to be rich in hits. Some 0.73% of all compounds tested hit in one or more screens of this group.
C-LANA FP: KSHV C-LANA DNA binding inhibition | 340,000 compounds, 0.078% hits | inhibition, % at 9 µM | MBP-C-LANA/FAM-LBS DNA binding, fluorescence polarization;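 active = highest replicate inhibition at or above 60% at 9 µM, even if other replicates fall short; inactive = all replicates below 60% inhibition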;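 also: 0% = neutral control wells and 100% = 4 µM acridine orange control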
DDE Tn7 FP inh: disrupts Tn7 cyclic peptide binding to fibrin D-Dimer-E complex; P02675; FP displacement of FITC-Tn7 peptide from fibrin DD(E); 0% = median of compound wells per plate; inhibition, % at 8.3 µM; 370,000 compounds, 0.13% hits; AID 720508;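 active = inhibition above the mean of compounds falling within the control limits plus 3 SD of them, cut at about 14% in these data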;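 also: 0% = plate median of compound wells and 100% = 10 µM Aha-Tn7 peptide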
Target sequence (P02675 whole entry, looked up): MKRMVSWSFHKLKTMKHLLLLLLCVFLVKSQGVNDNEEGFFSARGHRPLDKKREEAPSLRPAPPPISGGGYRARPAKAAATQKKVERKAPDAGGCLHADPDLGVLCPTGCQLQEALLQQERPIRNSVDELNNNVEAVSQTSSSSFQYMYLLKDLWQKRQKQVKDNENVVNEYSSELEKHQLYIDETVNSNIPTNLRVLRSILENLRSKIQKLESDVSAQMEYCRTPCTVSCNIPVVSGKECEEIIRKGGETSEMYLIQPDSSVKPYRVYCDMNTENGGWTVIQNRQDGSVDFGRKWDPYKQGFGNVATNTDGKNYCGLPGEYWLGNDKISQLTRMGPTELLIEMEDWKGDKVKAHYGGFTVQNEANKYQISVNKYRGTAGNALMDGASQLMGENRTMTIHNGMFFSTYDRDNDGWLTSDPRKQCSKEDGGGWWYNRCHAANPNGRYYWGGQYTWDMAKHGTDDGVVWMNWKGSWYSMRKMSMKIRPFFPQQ
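Test system – human fibrin DD(E) · Times – 10 min preincubation, 3 h with tracer, room temperature · Detection – fluorescence polarization of the labelled Tn7 tracer · Measure – percent inhibition normalized to high-control wells · Benchmarks – high control wells with 10 µM unlabelled Aha-Tn7 peptide (full inhibition) · Repeats – singlicate testing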
DDE Tn6 FP inh: disrupts Tn6 cyclic peptide binding to fibrin D-Dimer-E complex. Fibrin DD(E) TRITC-Tn6 fluorescence polarization displacement. inhibition, % at 8.3 µM. 370,000 compounds, 0.21% hits. AID 720509;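 active = inhibition above a per-campaign cutoff: mean of compounds within control limits plus 3 SD, cut at about 15% in these data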;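 also: 0% = median of all compound wells on the plate and 100% = blocking peptide control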
cardiac RTF act: cardiac RTF calcium sensitization | AID 493008 | activation, % at 7.2 µM | 340,000 compounds, 0.24% hits | IANBD-labeled TnC RTF fluorescence at EC20 calcium; 0% EC20 calcium, 100% full calcium;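 active = activation above the mean over all tested compounds plus 3 SD, cut at about 30% in these data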;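 also: rise in fluorescence read as greater calcium sensitivity of cardiac thin filaments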
Keap1-Nrf2 PPI: inhibitors of human Keap1-Nrf2 protein-protein interaction; AID 504523; Q14145; Keap1 Kelch-Nrf2 peptide fluorescence polarization, 1536-well; 340,000 compounds, 0.15% hits; inhibition, % at 9.4 µM; in the data active = inhibition above about 12%;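 also: human Keap1 Kelch domain with fluorescein labeled Nrf2 9mer peptide probe; 0% = neutral control wells and 100% = peptide positive control; higher means more block of Keap1 binding to Nrf2 peptide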
RTF Ca sens inh: cardiac RTF calcium desensitization; P19429+P45379; IANBD-labeled cardiac RTF, Ca2+ fluorescence; inhibition, % at 7.15 µM; 340,000 compounds, 0.12% hits; AID 493244;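 active = inhibition above the mean inhibition of all tested compounds plus 3 SD, cut at about 17% in these data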;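 also: assay run at fixed EC70 calcium of 1.6 mM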
DDE Tn6 FP ctr: DD(E)-Tn6 binding inhibition, counter-screen. AID 720621. 680 compounds, 2% hits. Fibrin DD(E), TRITC-Tn6 fluorescence polarization displacement; 0% = median of compound wells, not DMSO. shares compounds with DDE Tn6 FP inh. inhibition, % at 8.3 µM;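 active = inhibition above the mean of test compounds lying between the control limits plus 3 SD of those, cut at about 14% in these data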;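 also: 0% = median of compound wells and 100% = wells with Aha-Tn7 blocking peptide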
Tn6 DDE conf: confirmation of inhibitors of Tn6 binding to human fibrin DD(E) | shares compounds with DDE Tn6 FP inh | FP displacement of TRITC-Tn6 peptide from DD(E); 0% = per-plate median of test wells | inhibition, % at 8.3 µM | 680 compounds, 10% hits | AID 720631;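 active = inhibition above the mean of compounds lying within the control limits plus 3 SD, cut at about 16% in these data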;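 also: 100% = high control wells holding a competing inhibitor peptide at 10 µM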
* = called active by the depositor; . = no result given; + = active, no number.

SMILES	C-LANA FP	DDE Tn7 FP inh	DDE Tn6 FP inh	cardiac RTF act	Keap1-Nrf2 PPI	RTF Ca sens inh	DDE Tn6 FP ctr	Tn6 DDE conf
O=C(N[C@@H](Cc1ccccc1)C(=O)OCC(=O)N1CCOCC1)c1cccs1	-0.5	-0.7	17.8*	1.2	2.2	4.2	3.0	-5.3
CCCC[C@H](CCCc1ccc(F)cc1)CCC(=O)N(c1ccccc1)c1ccccc1	.	0.5	-4.7	.	.	.	.	.
Cc1cc2ccccc2cc1CN1CCCCC1	-1.8	5.2	16.3*	4.4	-2.1	-5.2	-3.8	-4.2
CCN1C(=O)/C(=C/C=C2/Sc3ccccc3N2CCO)SC1=S	-0.9	0.7	-9.2	-1.8	-8.2	-2.8	.	.
C=CCN1[C@@H](CC(C)C)COc2cc(N3CCSCC3)ccc2S1(=O)=O	.	-1.6	5.1	.	.	.	.	.
COc1ccc(OCC(=O)Nc2cc3c(cc2C(=O)O)OCCCO3)cc1	1.5	7.4	16.6*	-4.1	1.2	-21.0	5.1	0.5
CC[C@H](C)/C=C(C)/C=C/C(=O)Cc1cc(O)c(C)c(O)c1C=O	6.4	10.0	15.7*	5.4	-5.1	-21.4	-0.1	4.6
COCCn1c(C)cc(C2=NNC(=Nc3ccccc3)SC2)c1C	0.6	-1.2	16.9*	1.8	1.5	9.9	5.8	-7.2
CC(=O)Nc1sc2c(c1-c1nc3ccccc3s1)CCCNC2	.	-0.6	1.4	.	.	.	.	.
COCCCNc1ncnc2c1sc1nc(-c3ccco3)c3c(c12)CC(C)(C)OC3	3.2	5.7	18.1*	5.0	-1.3	1.9	-3.3	-11.8
N=c1c(C(=O)NC2CCCC2)cc2c(=O)n3ccccc3nc2n1CCN1CCOCC1	0.0	-1.2	15.6*	6.1	-4.1	-19.2	0.4	-1.7
CC(=O)OC12CCCN(C1)/C(=C/c1cccc(Cl)c1)C2 (centres undefined)	.	7.1	-6.7	.	.	.	.	.
C[C@H](NC(=O)C[C@@H]1C=C[C@@H](NC(=O)CN2CCOCC2)[C@@H](CO)O1)c1ccccc1	.	-1.3	-0.4	.	.	.	.	.
CCN(C)c1ccc(/C=N\n2nnnc2N)cc1	6.3	2.0	-3.6	-4.8	0.7	-10.7	.	.
COc1ccc(NC(=O)C2CCCN2C(=O)NC2CCCCC2)cc1 (centres undefined)	0.7	0.8	17.4*	0.5	-1.1	-3.0	-0.4	-5.0
CCc1ccccc1NC(=O)NCc1ccccn1	-0.4	2.5	-0.8	-2.4	0.2	-5.8	.	.
O=C1c2ccccc2C(c2nnnn2Cc2ccccc2)N1Cc1ccc2c(c1)OCO2 (centres undefined)	.	9.8	-6.6	.	.	.	.	.
CC[C@H](C)/C=C(C)/C=C/c1cc2c(cn1)C(=O)[C@@](C)(OC(C)=O)C(O)=C2Cl	.	-2.4	0.2	.	.	.	.	.
CCOC(=O)N1CCN(C(=O)C[C@H]2C(=O)N(CCCOC)C3=CCCC[C@@]32C(=O)OCC)CC1	.	-5.6	15.3*	.	.	.	1.2	1.8
CN(C(=O)[C@@H](Cc1ccccc1)NC(=O)[C@H]1O[C@@H](n2ccc(=O)[nH]c2=O)[C@H](O)[C@@H]1O)C1CCCCC1	.	-1.9	0.4	.	.	.	.	.
Cc1ccc(NC(=O)[C@@H](Cc2ccccc2)NC(=O)[C@H]2O[C@@H](n3ccc(=O)[nH]c3=O)[C@H](O)[C@@H]2O)cc1C	.	2.1	-2.4	.	.	.	.	.
CN(C)c1ccc2nc3ccc(=O)cc-3sc2c1	.	3.0	146.1*	.	.	.	-7.0	69.9*
CCN(CC)c1ccc(/C=N/n2nnnc2N)c(O)c1	2.0	1.1	18.2*	-1.6	-0.7	-1.0	2.6	2.9
CC1CCC(C(C)C)C2=C1C(C#N)(C#N)C(C#N)(C#N)C(c1ccccc1)N2 (centres undefined)	2.8	-1.4	2.3	3.0	-4.9	-10.6	.	.
COC(=O)c1ccccc1-c1c2ccc(=N)cc-2oc2cc(N)ccc12	.	5.1	+	+	+	.	53.3*	93.2*
SMILES	C-LANA FP	DDE Tn7 FP inh	DDE Tn6 FP inh	cardiac RTF act	Keap1-Nrf2 PPI	RTF Ca sens inh	DDE Tn6 FP ctr	Tn6 DDE conf
CC(=O)C1=C(C)Nc2ncnn2C1c1ccccc1OCc1ccccc1 (centres undefined)	-1.9	6.0	18.4*	-1.3	-3.6	-20.8	2.8	2.2
CN(C)/C=C1\SC(=S)N(c2ccc(Br)cc2)C1=O	0.2	7.3	35.6*	18.2	-5.2	-29.9	4.1	31.6*
CC(=O)Nc1ccc2c(c1)C(C)(C)C(C)N2C (centres undefined)	.	-4.6	22.4*	.	.	.	2.4	7.0
O=C(CSc1ccc(Br)c2cccc(Cl)c12)Nc1ccc(S(=O)(=O)Nc2nccs2)cc1	3.7	-1.2	26.8*	-1.1	-2.2	-16.5	4.7	0.4
COc1ccc(C(=O)N(C)Cc2ccc(C)o2)cc1OC1CCN(C(C)=O)CC1	-0.7	-5.2	16.1*	1.7	0.8	-9.4	8.6	5.6
CCOc1ccccc1NC(=O)NCc1ccccn1	0.2	3.2	19.0*	0.4	-0.7	-5.0	8.0	5.1
O=c1c(O)c(-c2cccs2)oc2ccccc12	1.0	-9.6	0.0	2.2	-0.9	-10.8	.	.
CN(Cc1cn(CC2CCCCC2)nn1)S(=O)(=O)c1ccccc1Br	.	-1.4	0.2	.	.	.	.	.
Cc1cc([N+](=O)[O-])cc2c1NC(=O)C2(O)N1CCCC(C)C1 (centres undefined)	-1.1	-6.0	0.1	-6.6	-2.0	-9.6	.	.
Cc1cc(C)nc(NC(=O)c2c(-c3c(Cl)cccc3Cl)noc2C)n1	-0.1	1.4	-0.1	0.6	-1.2	-7.7	.	.
COc1ccccc1N=Nc1nc(-c2ccccc2)c(-c2ccccc2)[nH]1	-1.2	-2.7	20.6*	-4.5	-3.7	-1.3	9.2	8.9
COCCN(CC1CCCN(C2Cc3ccccc3C2)C1)C(=O)c1ccc(C(C)=O)cc1 (centres undefined)	1.8	4.8	15.9*	2.9	-1.4	-1.6	-1.7	-3.1
Cc1ccc(C2CC(=O)Oc3cc(O)ccc32)cc1 (centres undefined)	7.9	7.2	34.0*	2.3	1.2	-0.9	-4.1	7.6
CCCN(CCC)S(=O)(=O)c1ccc(Cl)c([N+](=O)[O-])c1	-3.5	0.6	4.7	-1.0	-3.0	8.1	.	.
Cc1cccc(-c2cccc3c4c([nH]c23)[C@@H]2C[C@H](N(C)C(=O)c3ccccc3F)[C@H]([C@H](C)O)CN2CC4)c1	.	-3.6	0.0	.	.	.	.	.
CCOc1ccc(CC(=O)NCc2ccc3c(c2)cc(C)n3C)cc1	-0.5	2.2	44.9*	-1.4	-1.2	-6.1	3.0	0.4
Nc1ccc(N2CCOCC2)c(S(=O)(=O)Nc2ccccc2Cl)c1	1.1	4.9	17.9*	-0.9	-1.6	-1.6	6.4	4.0
Cc1cc2cc(CNC(=O)COc3ccccc3)ccc2n1C	7.9	3.2	46.5*	2.7	2.3	1.7	4.3	8.9
